In ChEMBL document CHEMBL3425411, “Synthesis of β-Carboline-Based N-Heterocyclic Carbenes and Their Antiproliferative and Antimetastatic Activities against Human Breast Cancer Cells” (J Med Chem, 2015) one finds Activity, inhibition and Kb data, which are given here for one compound.

Data set [1] deals with MDA-MB-231. As to the kind of experiment: Downregulation of Bcl-2 expression in human MDA-MB-231 cells at 5 to 7.5 uM after 24 hrs by Western blot analysis. The data set is classed as functional, cell-based. The method in brief:
(§1)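 Cells were treated for 24 h. Lysates were made in RIPA buffer, and 40 μg protein was resolved on 10–15% SDS-PAGE and transferred to PVDF. Membranes were blocked with 5% milk and probed overnight at 4 °C with primary antibodies, then HRP secondaries. Detection was by ECL with β-actin as loading control. Blots represent three independent experiments.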

Data set [2] concerns MDA-MB-231. The data set is described as follows: Downregulation of Bcl-XL expression in human MDA-MB-231 cells at 5 to 7.5 uM after 24 hrs by Western blot analysis. It counts as functional, cell-based. The method in brief: as §1
(In general: A western blot detects proteins with antibodies after separation by electrophoresis.)

For data set [3], the system named is MDA-MB-231. The data set is described as follows: Downregulation of CDC25C expression in human MDA-MB-231 cells at 5 to 7.5 uM after 24 hrs by Western blot analysis. It counts as functional, cell-based. The method in brief:
as §1

Data set [4] deals with MDA-MB-231. The data set is described as follows: Antiinvasive activity against human MDA-MB-231 cells at 1 uM after 48 hrs by transwell assay. It counts as functional, cell-based. The method in brief:
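Matrigel (growth factor reduced, diluted in serum-free medium) coated on 8 μm pore polycarbonate transwell membranes, set 2 h at 37 °C. 30 000 cells/well seeded in RPMI-1640 with 1% FBS plus compound; lower chamber had 10% FBS as chemoattractant. After 48 h, non-invaded cells were swabbed off and invaded cells were methanol-fixed and stained with 0.1% crystal violet. At least 10 random fields were counted and expressed versus control.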

Data set [5] deals with MDA-MB-231. The data set is described as follows: Downregulation of CDK1 expression in human MDA-MB-231 cells at 5 to 7.5 uM after 24 hrs by Western blot analysis. The data set is classed as functional, cell-based. The method in brief: as §1
The target of data set [6] is c-Jun N-terminal kinase, JNK (Homo sapiens) (UniProt P45983+P53779+P45984). As to the kind of experiment: Inhibition of SAPK/JNK phosphorylation in human MDA-MB-231 cells at 5 to 7.5 uM after 24 hrs by Western blot analysis. The data set is classed as cell-based. The gist of the method: (§2)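 MDA-MB-231 cells treated 24 h, then lysed in RIPA buffer. 40 μg protein run on 10–15% SDS–PAGE and transferred to PVDF. Blocked in 5% milk, probed overnight at 4 °C with primary antibodies (phospho- and total ERK1/2, JNK, p38, cleaved caspase-3), then HRP secondary. ECL detection with β-actin as loading control. Blots representative of three experiments.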

Data set [7] deals with MDA-MB-231. The data set is described as follows: Upregulation of cleaved caspase-3 expression in human MDA-MB-231 cells at 5 to 7.5 uM after 24 hrs by Western blot analysis. It counts as functional, cell-based. The method in brief:
as §2

Data set [8] deals with MDA-MB-231. The data set is described as follows: Induction of apoptosis in human MDA-MB-231 cells assessed as PARP cleavage at 5 to 7.5 uM after 24 hrs by Western blot analysis. The data set is classed as functional, cell-based. The gist of the method: as §1
Data set [9] deals with T1, Albumin (Homo sapiens, UniProt P02768). As to the kind of experiment: Binding affinity to human serum albumin at 303 K at pH 7.4 by fluorescence spectra analysis. It counts as ADME. Conditions: isolated protein. The method in brief:
(§3)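 Steady-state Trp fluorescence quenching of HSA (10 μM, 0.05 M phosphate pH 7.4, excitation 295 nm) by increasing compound was run at each of three temperatures. F₀/F was fitted to the Stern–Volmer equation for KSV. Binding constant Kb and n came from the modified equation log[(F₀−F)/F] = log Kb + n log[Q].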

In data set [10] the target is T1, Albumin. As to the kind of experiment: Binding affinity to human serum albumin at 283 K at pH 7.4 by fluorescence spectra analysis. It counts as ADME. Conditions: isolated protein. The method in brief:
as §3

In data set [11] the test system is MDA-MB-231. The data set is described as follows: Antimigratory activity against human MDA-MB-231 cells at 2.5 to 5 uM after 12 to 24 hrs by wound healing assay. It counts as functional, cell-based. The method in brief: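 2 × 10⁵ cells were plated in six-well plates and scratched with a 200 μL tip. Debris was removed, then cells were treated (0, 1, 2.5, 5, 7.5 μM; or 0–5 μM). The wound was photographed at 0, 12 and 24 h under 100× phase contrast. Area was measured as percent wound closure versus control. Three independent experiments, mean ± SEM.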

Data set [12] concerns the target T1, Albumin. The data set is described as follows: Binding affinity to human serum albumin at 2 to 50 uM at pH 7.4 by spectroscopic analysis. Conditions: isolated protein, pH 7.4, 50 µM. The data set is classed as ADME. The method in brief: (§4)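 Fatty-acid-free HSA (10 μM) in 0.05 M phosphate buffer pH 7.4 was titrated with compound from 0 to 50 μM. Trp emission was excited at 295 nm and quenching was monitored. Data were fitted to the Stern–Volmer equation and a modified log[(F₀−F)/F] versus log[Q] plot, giving Kb and n from intercept and slope.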

Data set [13] deals with T1, Albumin. As to the kind of experiment: Binding affinity to human serum albumin assessed as change in secondary structure up to 40 uM at pH 7.4 by circular dichroism spectra analysis. Conditions: isolated protein. It counts as ADME. Background: CD spectra are sensitive to the conformation of chiral molecules.
Data set [14] deals with Matrix metalloproteinase-9 (Homo sapiens) (UniProt P14780). As to the kind of experiment: Inhibition of MMP-9 in human MDA-MB-231 cells at 1 to 5 uM after 24 hrs by gelatin zymographic method. It counts as cell-based. The gist of the method: (§5)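 MDA-MB-231 cells, 1 × 10⁵ per well, treated 24 h with 0, 1, 2.5, 5 or 7.5 μM. Conditioned medium centrifuged and equal protein loaded on 8% SDS–PAGE containing 0.1% gelatin, run at 80 V. Triton X-100 washes, then developed 20 h at 37 °C in Tris-HCl pH 7.5 with NaCl, CaCl₂ and ZnCl₂. Coomassie stain, then destain.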

Data set [15] deals with MDA-MB-231. As to the kind of experiment: Downregulation of cyclin B expression in human MDA-MB-231 cells at 5 to 7.5 uM after 24 hrs by Western blot analysis. The data set is classed as functional, cell-based. The method in brief:
as §1

The target in data set [16] is T1, Albumin. The data set is described as follows: Binding affinity to human serum albumin at 2 to 50 uM at pH 7.4 by fluorescence spectra analysis. It counts as ADME. Conditions: isolated protein, pH 7.4, 50 µM. The method in brief: as §4
Data set [17] deals with 72 kDa type IV collagenase (Homo sapiens) (UniProt P08253). As to the kind of experiment: Inhibition of MMP-2 in human MDA-MB-231 cells at 1 to 5 uM after 24 hrs by gelatin zymographic method. It counts as cell-based. The method in brief: as §5
Data set [18] relates to MDA-MB-231. As to the kind of experiment: Downregulation of survivin expression in human MDA-MB-231 cells at 5 to 7.5 uM after 24 hrs by Western blot analysis. The data set is classed as functional, cell-based. The gist of the method:
as §1

Data set [19] has as its target T1, Albumin. As to the kind of experiment: Binding affinity to human serum albumin at 293 K at pH 7.4 by fluorescence spectra analysis. It counts as ADME. The conditions noted are these: isolated protein. The gist of the method: as §3
Data set [20] deals with Mitogen-activated protein kinase; ERK1/ERK2 (Homo sapiens) (UniProt P27361+P28482). As to the kind of experiment: Inhibition of ERK1/2 phosphorylation in human MDA-MB-231 cells at 5 to 7.5 uM after 24 hrs by Western blot analysis. The data set is classed as cell-based. The method in brief:
as §2

Data set [21] addresses MAP kinase p38 (Homo sapiens) (UniProt O15264+Q15759+Q16539+P53778). As to the kind of experiment: Induction of p38 MAPK phosphorylation in human MDA-MB-231 cells at 5 to 7.5 uM after 24 hrs by Western blot analysis. It counts as cell-based. The method in brief: as §2

Calls of active or inactive are those of the source. The calls are words filed in the database; no cut-off is given here.

T1 sequence (P02768 whole entry): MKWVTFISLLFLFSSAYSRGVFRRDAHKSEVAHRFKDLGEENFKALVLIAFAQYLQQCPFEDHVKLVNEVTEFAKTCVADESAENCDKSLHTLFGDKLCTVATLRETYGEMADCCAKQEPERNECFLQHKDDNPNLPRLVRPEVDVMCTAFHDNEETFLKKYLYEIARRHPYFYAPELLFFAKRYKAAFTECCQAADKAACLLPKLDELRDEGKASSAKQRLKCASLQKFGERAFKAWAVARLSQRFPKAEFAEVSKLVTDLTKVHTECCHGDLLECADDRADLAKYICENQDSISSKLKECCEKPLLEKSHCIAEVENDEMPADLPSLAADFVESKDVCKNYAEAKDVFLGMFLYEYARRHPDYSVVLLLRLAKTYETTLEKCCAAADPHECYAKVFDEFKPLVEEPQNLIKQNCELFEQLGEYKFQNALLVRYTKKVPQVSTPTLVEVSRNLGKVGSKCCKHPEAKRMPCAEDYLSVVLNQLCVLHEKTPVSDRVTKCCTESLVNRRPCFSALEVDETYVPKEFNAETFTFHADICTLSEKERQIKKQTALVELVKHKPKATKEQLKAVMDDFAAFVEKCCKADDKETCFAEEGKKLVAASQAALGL
72 kDa type IV collagenase (Homo sapiens), sequence (P08253 110-660 limits assumed): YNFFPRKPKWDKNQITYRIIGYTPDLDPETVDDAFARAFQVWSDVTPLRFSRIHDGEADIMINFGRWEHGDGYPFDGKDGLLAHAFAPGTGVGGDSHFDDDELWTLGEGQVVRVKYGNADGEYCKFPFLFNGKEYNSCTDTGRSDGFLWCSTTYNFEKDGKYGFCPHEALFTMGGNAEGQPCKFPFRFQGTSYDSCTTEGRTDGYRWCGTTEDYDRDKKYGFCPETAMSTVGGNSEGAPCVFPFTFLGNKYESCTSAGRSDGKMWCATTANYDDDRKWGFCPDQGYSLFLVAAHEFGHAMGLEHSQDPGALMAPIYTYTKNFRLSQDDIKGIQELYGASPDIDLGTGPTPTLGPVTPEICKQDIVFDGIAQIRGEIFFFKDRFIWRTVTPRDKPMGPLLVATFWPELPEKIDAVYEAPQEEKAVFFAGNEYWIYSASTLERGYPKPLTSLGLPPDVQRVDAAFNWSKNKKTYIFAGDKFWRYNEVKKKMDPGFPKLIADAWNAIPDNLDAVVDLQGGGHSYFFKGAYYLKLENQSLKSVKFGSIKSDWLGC
Matrix metalloproteinase-9 (Homo sapiens), sequence (P14780 whole entry): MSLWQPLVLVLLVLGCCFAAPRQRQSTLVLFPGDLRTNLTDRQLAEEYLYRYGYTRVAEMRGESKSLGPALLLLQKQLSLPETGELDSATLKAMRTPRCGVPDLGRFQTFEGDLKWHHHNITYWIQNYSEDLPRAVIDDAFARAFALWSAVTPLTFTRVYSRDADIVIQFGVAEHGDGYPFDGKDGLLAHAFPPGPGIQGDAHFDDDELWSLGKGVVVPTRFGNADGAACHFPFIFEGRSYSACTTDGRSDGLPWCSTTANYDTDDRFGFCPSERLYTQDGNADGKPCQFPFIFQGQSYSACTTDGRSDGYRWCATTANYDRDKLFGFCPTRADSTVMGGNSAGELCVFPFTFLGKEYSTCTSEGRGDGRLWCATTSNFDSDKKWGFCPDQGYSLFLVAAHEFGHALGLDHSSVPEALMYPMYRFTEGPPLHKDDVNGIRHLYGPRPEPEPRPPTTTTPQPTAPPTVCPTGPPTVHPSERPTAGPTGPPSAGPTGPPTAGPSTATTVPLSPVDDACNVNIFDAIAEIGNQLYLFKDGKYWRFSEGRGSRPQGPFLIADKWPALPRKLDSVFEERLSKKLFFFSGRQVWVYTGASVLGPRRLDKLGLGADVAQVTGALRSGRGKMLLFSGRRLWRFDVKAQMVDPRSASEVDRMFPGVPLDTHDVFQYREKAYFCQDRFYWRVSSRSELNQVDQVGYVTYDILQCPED
Mitogen-activated protein kinase; ERK1/ERK2 (Homo sapiens), sequence (P27361 whole entry, looked up): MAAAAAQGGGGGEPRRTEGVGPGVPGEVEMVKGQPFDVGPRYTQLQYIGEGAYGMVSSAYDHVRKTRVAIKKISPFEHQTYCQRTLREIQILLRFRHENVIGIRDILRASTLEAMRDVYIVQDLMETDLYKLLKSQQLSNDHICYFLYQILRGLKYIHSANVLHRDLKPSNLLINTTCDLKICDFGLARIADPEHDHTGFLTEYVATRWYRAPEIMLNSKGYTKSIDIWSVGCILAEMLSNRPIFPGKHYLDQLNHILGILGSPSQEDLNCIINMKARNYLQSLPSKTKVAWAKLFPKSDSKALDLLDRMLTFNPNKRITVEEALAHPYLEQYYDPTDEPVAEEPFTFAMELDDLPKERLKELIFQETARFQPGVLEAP
Mitogen-activated protein kinase; ERK1/ERK2 (Homo sapiens), sequence (P28482 whole entry, looked up): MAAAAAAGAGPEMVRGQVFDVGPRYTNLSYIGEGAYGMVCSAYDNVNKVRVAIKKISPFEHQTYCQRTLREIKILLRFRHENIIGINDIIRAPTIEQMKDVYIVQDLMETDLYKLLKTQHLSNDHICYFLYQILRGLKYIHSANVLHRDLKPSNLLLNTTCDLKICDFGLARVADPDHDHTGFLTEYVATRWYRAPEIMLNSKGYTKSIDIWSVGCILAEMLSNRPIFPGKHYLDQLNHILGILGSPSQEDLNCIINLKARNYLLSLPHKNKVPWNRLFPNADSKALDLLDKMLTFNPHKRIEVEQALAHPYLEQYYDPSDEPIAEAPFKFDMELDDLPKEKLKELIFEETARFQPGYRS

As to `COC(=O)c1cc2c3ccccc3[nH]c2c2cn(-c3ccc(F)cc3Cl)c[n+]12.[Cl-]`, the outcome in the data set with MDA-MB-231 [1], with MDA-MB-231 [2], in the data set on MDA-MB-231 [3], with MDA-MB-231 [4], with MDA-MB-231 [5] and with MDA-MB-231 [7] was Active. Besides, the outcome (in the data set on MDA-MB-231 [8]; with MDA-MB-231 [11]; in the data set on MDA-MB-231 [15]; with MDA-MB-231 [18]; in [21]) was Active. The inhibition entry in data set [6], in data set [14], in data set [17] and in [20] was “Active” in each case. For the same compound, the values for the Kb on Albumin [9], on Albumin [10] and at Albumin [19] were 7.94 ×10⁴ L/mol, 9.77 ×10⁴ L/mol and 8.91 ×10⁴ L/mol, respectively. Moreover, the Activity entry at Albumin [12] is listed as “Active”; on Albumin [13], “Not Active”; on Albumin [16], “Active”.
